Laboratory results: publication PMC3065024 (Nuclear medicine and biology, 2011)

Columns and labels:
9L xenograft = assay: In vivo biodistribution in Fisher rats with 9L glioma tumors; conditions: for Tumor uptake: 9L tumor, n = 5; for Tumor uptake / Blood uptake / Bone uptake / Brain uptake / Heart uptake / Kidney uptake / Liver uptake / Lung uptake / Muscle uptake / Pancreas uptake / Skin uptake / Spleen uptake: mean ± SD; for Blood uptake / Bone uptake / Brain uptake / Heart uptake / Kidney uptake / Liver uptake / Lung uptake / Muscle uptake / Pancreas uptake / Skin uptake / Spleen uptake: six rats
9L glioma cells [1] = assay: In vitro cell uptake studies in 9L cells; type: cell-based; conditions: time course up to 2 h
Procedure, shortened: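 9L gliosarcoma cells were grown in DMEM with 10% FBS and 1% penicillin/streptomycin at 37 °C, 5% CO2. They were seeded at 2.0 × 10^5 cells/well 24 h ahead and rinsed with warm PBS containing Ca2+/Mg2+. Radiotracer in PBS (~500,000 cpm/mL/well) was applied for 5, 30, 60 or 120 min at 37 °C. Cells were washed in ice-cold Ca/Mg-free PBS, lysed in 1 M NaOH and gamma-counted. Uptake is %ID/100 μg Lowry protein, in triplicate.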

9L glioma cells [2] = assay: Uptake mechanism; type: cell-based; conditions: 30 min incubation
Procedure, shortened: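 The plating, washing, lysis and counting of 9L cells were as in the uptake assay. The radiotracer in PBS was co-incubated with MeAIB, L-Ala, L-Ser, BCH, D-Met or NEM at 0.5, 1 or 5 mM. For sodium dependence, PBS was replaced by Na+-free buffer (143 mM choline chloride, 2.68 mM KCl, 1.47 mM KH2PO4). Incubation was 30 min at 37 °C. Values are normalised to uninhibited uptake in PBS, n = 3.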

9L tumor = assay: Small animal imaging with a microPET in 9L tumor bearing rats; type: in vivo, F344 rats; conditions: after intravenous injection, dynamic PET scan
Procedure, shortened: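 Rats bearing 9L xenografts were anaesthetised with 1–2% isoflurane and given 30–37 MBq (0.8–1 mCi) of radiotracer via the lateral tail vein. Dynamic small-animal PET acquisition started at injection and ran 2 h (5 min frames, 0.5 mm3 voxels), with a heating pad for body temperature. Region-of-interest analysis gave tissue time-activity curves.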

LAT2 = conditions: cited from earlier work
[3] = 30 min after single intravenous injection
[4] = 60 min after single intravenous injection

N[C@@H](Cc1ccc(CC[18F])cc1)C(=O)O [FEP, p-(2-[^18F]fluoroethyl)-L-phenylalanine]
Tumor uptake (9L xenograft; [3]): 0.82 ± 0.06 % ID/g | Tumor uptake (9L xenograft; [4]): 0.90 ± 0.20 % ID/g | Tumor to blood ratio (9L xenograft; 30 min after injection): 1.12 | Tumor/Brain ratio (9L xenograft; 30 min after injection): 1.55 | Tumor/Muscle ratio (9L xenograft; 30 min after injection): 1.41 | Blood uptake (9L xenograft; [3]): 0.73 ± 0.08 % ID/g | Bone uptake (9L xenograft; [3]): 0.41 ± 0.03 % ID/g | Brain uptake (9L xenograft; [3]): 0.53 ± 0.03 % ID/g | Heart uptake (9L xenograft; [3]): 0.70 ± 0.07 % ID/g | Kidney uptake (9L xenograft; [3]): 0.72 ± 0.05 % ID/g | Liver uptake (9L xenograft; [3]): 0.71 ± 0.07 % ID/g | Lung uptake (9L xenograft; [3]): 0.68 ± 0.08 % ID/g | Muscle uptake (9L xenograft; [3]): 0.58 ± 0.05 % ID/g | Pancreas uptake (9L xenograft; [3]): 2.66 ± 0.20 % ID/g | Skin uptake (9L xenograft; [3]): 0.57 ± 0.07 % ID/g | Spleen uptake (9L xenograft; [3]): 0.75 ± 0.06 % ID/g | Tumor to blood ratio (9L xenograft; 60 min after injection): 1.38 | Tumor/Brain ratio (9L xenograft; 60 min after injection): 1.73 | Tumor/Muscle ratio (tumor to background) (9L xenograft; 60 min after injection): 1.45 | Blood uptake (9L xenograft; [4]): 0.65 ± 0.05 % ID/g | Bone uptake (9L xenograft; [4]): 0.41 ± 0.04 % ID/g | Brain uptake (9L xenograft; [4]): 0.52 ± 0.05 % ID/g | Heart uptake (9L xenograft; [4]): 0.63 ± 0.05 % ID/g | Kidney uptake (9L xenograft; [4]): 0.63 ± 0.05 % ID/g | Liver uptake (9L xenograft; [4]): 0.63 ± 0.05 % ID/g | Lung uptake (9L xenograft; [4]): 0.61 ± 0.05 % ID/g | Muscle uptake (9L xenograft; [4]): 0.62 ± 0.05 % ID/g | Pancreas uptake (9L xenograft; [4]): 2.45 ± 0.27 % ID/g | Skin uptake (9L xenograft; [4]): 0.60 ± 0.09 % ID/g | Spleen uptake (9L xenograft; [4]): 0.69 ± 0.05 % ID/g | In vivo metabolic stability (from bone uptake) (9L xenograft; bone uptake not significant at 30 and 60 min): metabolically stable | Maximum uptake relative to FET (9L glioma cells [1]): about 1.4 fold | Inhibition of uptake by BCH (9L glioma cells [2]; 5 mM BCH (system L inhibitor), normalized to uptake in PBS): more than 98% | Inhibition of uptake by D-Met (9L glioma cells [2]; D-Met (LAT1 specific inhibitor)): very similar effect as BCH | Inhibition of uptake by MeAIB (9L glioma cells [2]; MeAIB (system A inhibitor) 0.5 to 5 mM): no inhibition | Sodium dependence of uptake (9L glioma cells [2]; Na+ replaced with choline vs PBS): sodium independent | Time for radioactivity in heart and muscle to reach a plateau (9L tumor): 20 min

N[C@@H](Cc1ccc(OCC[18F])cc1)C(=O)O [FET, O-(2-[^18F]fluoroethyl)-L-tyrosine]
Transport subtype selectivity (LAT2): selectively transported via LAT2
